Measured values taken from PMC5299621 (The Journal of General Physiology, 2017).
Each block holds one molecule with its values, some of them ahead of it.

Columns and labels:
hTRPM2 G1389A mutant [1] = target: T1, hTRPM2 G1389A mutant (Homo sapiens, UniProt O94759, G1389A); assay: Whole-cell recording of H2O2-induced TRPM2 currents, G1389A mutant; type: cell-based; conditions: extracellular H2O2, 10 mM / 30 mM
How it was run: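 Whole-cell recording at RT was done on transiently transfected HEK293 cells, alongside untransfected and WT-expressing cells. Pipette: 147 mM NaCl, 0.05 mM EGTA, 1 mM MgCl2, 10 mM HEPES, pH 7.3. Cells were held at 0 mV with a 500-ms ramp from −100 to 100 mV every 5 s. At least six cells per condition.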

hTRPM2 G1389A mutant [2] = target: T1, hTRPM2 G1389A mutant; assay: Whole-cell recording of calcium-induced TRPM2 currents, G1389A mutant; type: cell-based; conditions: 50 mM calcium, intracellular solution
How it was run: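 Transiently transfected HEK293 cells were compared with untransfected and WT-expressing cells by whole-cell recording at RT. Cells were held at 0 mV with a 500-ms ramp from −100 to 100 mV every 5 s. At least six cells per condition.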

hTRPM2 WT channel = hTRPM2 WT channel (Homo sapiens, UniProt O94759); assay: Whole-cell recording of ADPR-induced currents, HEK293 cells expressing WT hTRPM2; type: cell-based
Sequence of hTRPM2 WT channel (O94759 whole entry): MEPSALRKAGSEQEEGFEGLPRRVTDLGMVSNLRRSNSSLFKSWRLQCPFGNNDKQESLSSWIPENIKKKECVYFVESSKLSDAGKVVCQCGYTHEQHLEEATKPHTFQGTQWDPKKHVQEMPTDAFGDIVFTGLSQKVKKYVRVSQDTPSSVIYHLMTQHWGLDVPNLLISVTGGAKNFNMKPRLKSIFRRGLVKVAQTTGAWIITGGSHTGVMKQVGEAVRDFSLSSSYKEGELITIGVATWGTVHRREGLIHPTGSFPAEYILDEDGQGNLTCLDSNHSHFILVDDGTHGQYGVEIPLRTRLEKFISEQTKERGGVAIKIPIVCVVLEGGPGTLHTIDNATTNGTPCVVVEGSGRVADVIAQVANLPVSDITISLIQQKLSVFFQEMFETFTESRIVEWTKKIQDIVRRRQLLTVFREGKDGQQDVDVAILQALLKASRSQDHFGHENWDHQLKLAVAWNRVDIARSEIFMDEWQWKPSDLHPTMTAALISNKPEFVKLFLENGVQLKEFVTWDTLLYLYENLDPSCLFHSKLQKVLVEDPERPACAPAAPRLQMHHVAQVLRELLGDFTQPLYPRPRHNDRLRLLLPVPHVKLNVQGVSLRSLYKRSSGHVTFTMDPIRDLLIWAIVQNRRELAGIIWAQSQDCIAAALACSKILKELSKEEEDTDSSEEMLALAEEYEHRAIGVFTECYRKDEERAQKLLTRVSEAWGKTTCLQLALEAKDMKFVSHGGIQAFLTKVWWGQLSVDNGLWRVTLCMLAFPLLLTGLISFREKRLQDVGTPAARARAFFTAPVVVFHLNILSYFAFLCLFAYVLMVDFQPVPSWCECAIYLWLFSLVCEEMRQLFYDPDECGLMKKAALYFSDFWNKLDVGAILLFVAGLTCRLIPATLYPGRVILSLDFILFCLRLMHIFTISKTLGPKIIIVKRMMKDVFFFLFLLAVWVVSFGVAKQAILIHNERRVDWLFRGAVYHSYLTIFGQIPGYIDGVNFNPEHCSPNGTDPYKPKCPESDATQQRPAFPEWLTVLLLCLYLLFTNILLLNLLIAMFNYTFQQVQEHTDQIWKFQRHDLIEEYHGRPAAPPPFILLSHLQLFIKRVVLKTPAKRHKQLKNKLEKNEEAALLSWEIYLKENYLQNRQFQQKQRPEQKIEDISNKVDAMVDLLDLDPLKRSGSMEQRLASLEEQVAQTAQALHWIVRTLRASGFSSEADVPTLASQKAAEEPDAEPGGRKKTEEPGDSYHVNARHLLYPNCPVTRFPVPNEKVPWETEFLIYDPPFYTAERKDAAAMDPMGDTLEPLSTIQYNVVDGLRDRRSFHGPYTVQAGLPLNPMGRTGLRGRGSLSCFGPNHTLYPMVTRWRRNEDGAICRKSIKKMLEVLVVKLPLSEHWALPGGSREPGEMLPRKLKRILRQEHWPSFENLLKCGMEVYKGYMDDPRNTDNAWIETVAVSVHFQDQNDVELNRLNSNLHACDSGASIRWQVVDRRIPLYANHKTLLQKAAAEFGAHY

hTRPM2 H1346W mutant = hTRPM2 H1346W mutant (Homo sapiens, UniProt O94759, H1346W); assay: Whole-cell ADPR-induced currents, HEK293, H1346W mutant; type: cell-based
Sequence of hTRPM2 H1346W mutant (O94759 whole entry H1346W): as the sequence (O94759 whole entry) above, with H1346W counted along it

hTRPM2 T1347F mutant = hTRPM2 T1347F mutant (Homo sapiens, UniProt O94759, T1347F); assay: Whole-cell ADPR-induced currents, HEK293, T1347F mutant; type: cell-based
Sequence of hTRPM2 T1347F mutant (O94759 whole entry T1347F): as the sequence (O94759 whole entry) above, with T1347F counted along it

hTRPM2 T1347Y mutant = hTRPM2 T1347Y mutant (Homo sapiens, UniProt O94759, T1347Y); assay: Whole-cell ADPR-induced currents, HEK293, T1347Y mutant; type: cell-based
Sequence of hTRPM2 T1347Y mutant (O94759 whole entry T1347Y): as the sequence (O94759 whole entry) above, with T1347Y counted along it

hTRPM2 L1379S mutant = hTRPM2 L1379S mutant (Homo sapiens, UniProt O94759, L1379S); assay: Whole-cell ADPR-induced currents, HEK293, L1379S mutant; type: cell-based
Sequence of hTRPM2 L1379S mutant (O94759 whole entry L1379S): as the sequence (O94759 whole entry) above, with L1379S counted along it

hTRPM2 S1391A mutant = hTRPM2 S1391A mutant (Homo sapiens, UniProt O94759, S1391A); assay: Whole-cell ADPR-induced currents, HEK293, S1391A mutant; type: cell-based
Sequence of hTRPM2 S1391A mutant (O94759 whole entry S1391A): as the sequence (O94759 whole entry) above, with S1391A counted along it

hTRPM2 E1409A mutant = hTRPM2 E1409A mutant (Homo sapiens, UniProt O94759, E1409A); assay: Whole-cell ADPR-induced currents, HEK293, E1409A mutant; type: cell-based
Sequence of hTRPM2 E1409A mutant (O94759 whole entry E1409A): as the sequence (O94759 whole entry) above, with E1409A counted along it

hTRPM2 E1409Q mutant = hTRPM2 E1409Q mutant (Homo sapiens, UniProt O94759, E1409Q); assay: Whole-cell ADPR-induced currents, HEK293, E1409Q mutant; type: cell-based
Sequence of hTRPM2 E1409Q mutant (O94759 whole entry E1409Q): as the sequence (O94759 whole entry) above, with E1409Q counted along it

hTRPM2 G1389A mutant [3] = target: T1, hTRPM2 G1389A mutant; assay: Whole-cell ADPR-induced currents, HEK293, G1389A mutant; type: cell-based; conditions: 3 µM and 100 µM ADPR (Fig. 3 C)
How it was run: (§1)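 HEK293 cells were cotransfected with 50 ng EGFP plus 1 µg WT or mutant hTRPM2 plasmid and recorded 24–36 h later, choosing cells of similar fluorescence and size. Recording was whole-cell at RT. […] Cells were held at 0 mV with a 500-ms ramp from −100 to 100 mV every 5 s. Currents were normalized to same-day mean maximal WT current. EC50 came from Hill fits. At least five cells per condition.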

hTRPM2 H1346F mutant = hTRPM2 H1346F mutant (Homo sapiens, UniProt O94759, H1346F); assay: Whole-cell ADPR-induced currents, HEK293, H1346F mutant; type: cell-based; conditions: H1346F (Fig. 5 B)
Sequence of hTRPM2 H1346F mutant (O94759 whole entry H1346F): as the sequence (O94759 whole entry) above, with H1346F counted along it
How it was run: as §1

hTRPM2 T1347I mutant = hTRPM2 T1347I mutant (Homo sapiens, UniProt O94759, T1347I); assay: Whole-cell ADPR-induced currents, HEK293, T1347I mutant; type: cell-based; conditions: T1347I (Fig. 5 C)
Sequence of hTRPM2 T1347I mutant (O94759 whole entry T1347I): as the sequence (O94759 whole entry) above, with T1347I counted along it
How it was run: as §1

hTRPM2 R1433L mutant = hTRPM2 R1433L mutant (Homo sapiens, UniProt O94759, R1433L); assay: Whole-cell ADPR-induced currents, HEK293, R1433L mutant; type: cell-based; conditions: R1433L (Fig. 5 E)
Sequence of hTRPM2 R1433L mutant (O94759 whole entry R1433L): as the sequence (O94759 whole entry) above, with R1433L counted along it
How it was run: as §1

hTRPM2 R1433Q mutant = hTRPM2 R1433Q mutant (Homo sapiens, UniProt O94759, R1433Q); assay: Whole-cell ADPR-induced currents, HEK293, R1433Q mutant; type: cell-based; conditions: R1433Q (Fig. 5 E)
Sequence of hTRPM2 R1433Q mutant (O94759 whole entry R1433Q): as the sequence (O94759 whole entry) above, with R1433Q counted along it
How it was run: as §1

hTRPM2 Y1349F mutant = hTRPM2 Y1349F mutant (Homo sapiens, UniProt O94759, Y1349F); assay: Whole-cell ADPR-induced currents, HEK293, Y1349F mutant; type: cell-based; conditions: Y1349F (Fig. 6 B)
Sequence of hTRPM2 Y1349F mutant (O94759 whole entry Y1349F): as the sequence (O94759 whole entry) above, with Y1349F counted along it
How it was run: as §1

hTRPM2 Y1349S mutant = hTRPM2 Y1349S mutant (Homo sapiens, UniProt O94759, Y1349S); assay: Whole-cell ADPR-induced currents, HEK293, Y1349S mutant; type: cell-based; conditions: Y1349S (Fig. 6 B)
Sequence of hTRPM2 Y1349S mutant (O94759 whole entry Y1349S): as the sequence (O94759 whole entry) above, with Y1349S counted along it
How it was run: as §1

hTRPM2 L1484A mutant = hTRPM2 L1484A mutant (Homo sapiens, UniProt O94759, L1484A); assay: Whole-cell ADPR-induced currents, HEK293, L1484A mutant; type: cell-based; conditions: 3 µM and 100 µM ADPR (Fig. 3 C)
Sequence of hTRPM2 L1484A mutant (O94759 whole entry L1484A): as the sequence (O94759 whole entry) above, with L1484A counted along it
How it was run: as §1

hTRPM2 D1287A mutant = hTRPM2 D1287A mutant (Homo sapiens, UniProt O94759, D1287A); assay: Whole-cell ADPR-induced currents, HEK293, D1287A mutant; type: cell-based; conditions: ADPR 100 µM (Fig. 8)
Sequence of hTRPM2 D1287A mutant (O94759 whole entry D1287A): as the sequence (O94759 whole entry) above, with D1287A counted along it
How it was run: as §1

hTRPM2 S1340A mutant = hTRPM2 S1340A mutant (Homo sapiens, UniProt O94759, S1340A); assay: Whole-cell ADPR-induced currents, HEK293, S1340A mutant; type: cell-based; conditions: ADPR 100 µM (Fig. 8)
Sequence of hTRPM2 S1340A mutant (O94759 whole entry S1340A): as the sequence (O94759 whole entry) above, with S1340A counted along it
How it was run: as §1

TRPM2 E1409K mutation = conditions: ref Perraud et al., 2005, Tóth et al., 2014; cited from earlier work

T1 sequence (O94759 whole entry G1389A): as the sequence (O94759 whole entry) above, with G1389A counted along it

H2O2-induced current (hTRPM2 G1389A mutant [1]): failed to induce a current
Molecule: OO [H2O2]

Channel activation by calcium (hTRPM2 G1389A mutant [2]): readily activated
Molecule: [Ca+2] [calcium]

Hill slope (hTRPM2 WT channel): 2.6
Hill slope (hTRPM2 H1346W mutant): 2.0
Hill slope (hTRPM2 T1347F mutant): 1.2
Hill slope (hTRPM2 T1347Y mutant): 1.3
Hill slope (hTRPM2 L1379S mutant): 1.0
Hill slope (hTRPM2 S1391A mutant): 2.7
Hill slope (hTRPM2 E1409A mutant): 1.5
Hill slope (hTRPM2 E1409Q mutant): 1.6
Channel activation by ADPR (hTRPM2 G1389A mutant [3]): failed to be activated
Channel sensitivity to ADPR (hTRPM2 H1346F mutant): completely insensitive
Channel sensitivity to ADPR (hTRPM2 T1347I mutant): completely lost sensitivity
Response to ADPR (hTRPM2 R1433L mutant): no response
Response to ADPR (hTRPM2 R1433Q mutant): no response
Channel function with ADPR (hTRPM2 L1484A mutant): lack of channel function
Activity induced by ADPR (hTRPM2 D1287A mutant): normal activity
Activity induced by ADPR (hTRPM2 S1340A mutant): normal activity
Molecule: adenosine diphosphate ribose [ADPR]
Channel activation by ADPR (hTRPM2 Y1349F mutant): did not significantly alter channel activation
Channel activation by ADPR (hTRPM2 Y1349S mutant): neither Y1349A nor Y1349S mutant could be activated
Impact of mutation on ADPR binding to the NUDT9-H domain (TRPM2 E1409K mutation): little impact
